Data published in publication PMC9306536 (Clinical Pharmacology in Drug Development, 2022).
Read-outs that look alike come from different tables or passages of the source.

How the values were obtained:
[1] = cited from earlier work
[2] = Population PK analysis of pemigatinib in patients with advanced malignancies; type: in vivo, human
Outline: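 Sampling was rich in phase 1 and sparse in phase 2. Values <1 nM (LLOQ) were excluded. Log-transformed data were fitted with 1-/2-compartment models with first-order absorption and linear elimination. Covariates were GAM-screened, then added and removed stepwise in NONMEM. 95% CIs came from a 500-run bootstrap, with VPC.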

[3] = Hyperphosphatemia in patients of the population PK dataset; type: in vivo, human
Outline: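 Pooled patients from three open-label trials on once-daily oral dosing: phase 1/2 advanced malignancies (1–20 mg escalation, 9 or 13.5 mg expansion; monotherapy or combination; 2-weeks-on/1-week-off or continuous, 21-day cycles; N = 157); Japanese phase 1 (9 or 13.5 mg, intermittent; N = 25); phase 2 cholangiocarcinoma (13.5 mg, 2-weeks-on/1-week-off; N = 136). Hyperphosphatemia scored after treatment.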

[4] = cited from earlier work; remark: listed apart in the source
[5] = cited from earlier work; remark: listed apart in the source
[6] = cited from earlier work; remark: listed apart in the source
[7] = cited from earlier work; remark: listed apart in the source
[8] = cited from earlier work; remark: listed apart in the source
[9] = fed state (high-fat and high-calorie diet); ref data on file; cited from earlier work
[10] = cited from earlier work; remark: listed apart in the source
[11] = cited from earlier work; remark: listed apart in the source
[12] = final model covariate coefficient
[13] = final model covariate power term
[14] = final population PK model, Table 4

In the case of CCN1C(=O)N(c2c(F)c(O)cc(OC)c2F)Cc2cnc3[nH]c(CN4CCOCC4)cc3c21 [M2, O‐desmethyl pemigatinib], the “share of the metabolite burden in urine and feces” value ([1]; M2 and its secondary metabolites (M7, M8, and M9) together, ref data on file) is given as 76.9%.

With CCN1C(=O)N(c2c(F)c(OC)cc(OC)c2F)Cc2cnc3[nH]c(CN4CCOCC4)cc3c21 [pemigatinib, Pemigatinib] the “CL/F with moderate CYP3A4 inducer higher than pemigatinib alone” value ([2]; 1 patient) was “≈ 100%”, the CL/F ([2]; base structural model) was 10.7 L/h and the “IIV for Vc/F” value ([2]; base structural model) was 44.6 % CV. The “IIV for Vp/F” value ([2]; base structural model) was 37.3 % CV, the IIV for ka ([2]; base structural model) was 133 % CV and the Q/F ([2]; base structural model) was 14.5 L/h. It also gave a Vc/F ([2]; base structural model) of 134 L, a Vp/F ([2]; base structural model) of 87.0 L and a first-order ka ([2]; base structural model) of 0.997 h⁻¹. For the same compound, the “CL/F of pemigatinib alone” value ([2]; comparator for the patient on a moderate CYP3A4 inducer) was 11.7 L/h, the “predicted Cmax steady state (Cmax,ss)” value ([2]; female patients) was 0.09653 µg/mL and the “Magnitude of Interindividual Variability of CL/F” value ([2]; final model) was 43.4 %CV. For the same compound, the “Magnitude of Interindividual Variability of Vc/F” value ([2]; final model) was 35.1 %CV, the “Magnitude of Interindividual Variability of ka” value ([2]; final model) was 127 %CV and the “contribution of sex to the change of oral clearance” value ([2]; final model) was less than 20%. The “decrease of typical CL/F by phosphate binder coadministration” value ([2]; final model) was 14.1%, the “increase of typical Vc/F by proton pump inhibitor coadministration” value ([2]; final model) was 24.4% and the “typical CL/F, males higher compared with females” value ([2]; final model) was 19.0%. The “typical ka, males lower compared with females” value ([2]; final model) was 56.5%, the “Proton pump inhibitor on Vc/F, Population Mean” value [2, 12] was “–0.244” and the “Sex (male vs female) on CL, Population Mean” value [2, 12] was 0.190. For the same compound, the “Body weight (median = 73.3 kg) on Vc/F, Population Mean” value [2, 13] was 0.738, the “Body weight on Vp/F, Population Mean” value [2, 13] was 1.22 and the “typical apparent volume of distribution of the peripheral compartment (Vp/F)” value ([2]; final model, 73.3-kg patient) was 80.1 L. For the same compound, the typical ka ([2]; final model, female patients) was 1.49 h⁻¹, the “typical absorption rate constant (ka)” value ([2]; final model, females) was 1.49 L/h and the “typical oral clearance (CL/F)” value ([2]; final model, females) was 10.3 L/h. For the same compound, the “CL/F, Population Mean” value [2, 14] was 9.00 L/h, the “Q/F, Population Mean” value [2, 14] was 16.0 L/h and the “Vc/F, Population Mean” value [2, 14] was 161 L. For the same compound, the “Vp/F, Population Mean” value [2, 14] was 80.1 L, the “ka, Population Mean” value [2, 14] was 1.49 h⁻¹ and the “increase of typical CL/F by coadministration with a weak CYP3A4 inducer” value ([2]; full multivariate PK model (covariate removed from final model)) was 24.2%. For the same compound, the Vd/F ([2]; human, plasma, oral) was 122 L, the half-life ([2]; human, plasma, oral) was 16 h and the “increase in Cmax,ss, female vs male patients” value ([2]; post hoc estimates) was 27%. For the same compound, the Cmax ([2]; read-out: predicted Cmax steady state (Cmax,ss), female patients) was 0.198 µM, the “post hoc-estimated CL/F” value ([2]; the 1 patient with concomitant moderate CYP3A4 inducer) was 22.8 L/h and the “geometric mean CL/F” value ([2]; this population PK analysis) was 10.9 L/h. The “Hyperphosphatemia, Yes” value ([3]; N = 318) was 215 (67.6) n (%), the “patients who developed hyperphosphatemia after treatment” value ([3]; patients included in this analysis (N = 318)) was roughly 68% and the “accumulation ratio for AUC0-24” value [4] was “≈ 1.6”. For the same compound, the terminal elimination half-life [4] was “≈ 15 hours”, the pharmacokinetics linearity ([4]; dose range of 1 to 20 mg) was “linear” and the “renal clearance, % of total clearance” value ([1]; Introduction, no reference given) was 1.19%. For the same compound, the “predominant clearance pathway in humans” value ([1]; in vitro and in vivo data, no reference given) was “liver metabolism”, the “administered radioactive dose recovered as unchanged pemigatinib in feces” value ([1]; ref data on file) was 1.3% and the “known metabolites, share of total radioactivity” value ([1]; ref data on file) was 72%. The “pemigatinib AUC increase” value ([5]; coadministered with itraconazole (strong CYP3A4 inhibitor)) was “≈ 90%”, the “pemigatinib AUC decrease” value ([5]; coadministered with rifampin (strong CYP3A4 inducer)) was 85% and the “DDI with a weak CYP3A4 inhibitor” value ([6]; PBPK modeling) was “no DDI”. For the same compound, the “predicted decrease in AUC” value ([6]; coadministered with a strong or moderate CYP3A4 inducer, data on file) was greater than 50%, the “predicted increase in AUC” value ([6]; coadministered with a strong or moderate CYP3A4 inhibitor, data on file) was greater than 50% and the “reduction of AUC” value ([6]; coadministration of moderate CYP3A4 inducers) was greater than 50%. The “pemigatinib AUC increase” value ([7]; patients with moderate hepatic impairment) was 46%, the “pemigatinib AUC increase” value ([7]; patients with severe hepatic impairment) was 74% and the “renal clearance, % of total clearance” value [8] was 1%. For the same compound, the “exposure geometric mean ratio vs normal renal function” value ([8]; end-stage renal disease after hemodialysis) was 91.3%, the “exposure geometric mean ratio vs normal renal function” value ([8]; end-stage renal disease before hemodialysis) was 76.8% and the “pemigatinib AUC increase” value ([8]; patients with severe renal impairment) was 59%. The “delay of median time to Cmax” value [9] was 4.02 h, the “effect on the overall exposure of pemigatinib” value ([10]; coadministration with esomeprazole or ranitidine) was “modest effect” and the AUC decrease ([10]; with esomeprazole (PPI)) was 8%. The AUC increase ([10]; with ranitidine (H2-receptor antagonist)) was 3%, the “Biopharmaceutics Classification System class” value [11] was “Class II” and the permeability [11] was “high”. The solubility [11] was “pH‐dependent”.
